# SENP8 block-1: inhibitors of human SENP8 protease; Q96LD8; purified SENP8, Z-RLRGG-aminoluciferin cleavage, luminescence; inhibition, % at 10 µM; 330,000 tested, 1.2% active; in the data active means inhibition above about 50%
# SENP7 inh: SENP7 protease inhibition. Q9BQF6. recombinant SENP7, Z-RLRGG-aminoluciferin luminescence, 40 min. inhibition, % at 5 µM. 330,000 tested, 1.5% active. AID 434973;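 active means inhibition above about 50% at the single test dose, limit read from the data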;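 further: plate controls were DMSO with enzyme for no effect and no enzyme buffer wells for full effect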
# SENP8 block-2: inhibitors of human SENP8 protease; Q96LD8; recombinant SENP8, Nedd8 substrate fluorescence; inhibition, % at 20 µM; 360,000 tested, 0.64% active; in the data active means inhibition mostly above about 40%, no sharp cut-off; inactive means mostly below about 27%
# HSP90 inh: HSP90 refolding inhibition in rabbit reticulocyte lysate; luciferase refolding luminescence, 3 h; inhibition, % at 5.6 µM; AID 1789; 290,000 tested, 0.91% active;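 active means inhibition above the screen-wide mean plus 3 SD, computed separately per campaign, cut at about 16% in these data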;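 further: 0% = DMSO wells and 100% = 60 µM geldanamycin wells; inhibitors lower the luminescence because luciferase stays unfolded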
# SENP1 inh: inhibitors of human SENP1 SUMO protease catalytic domain | inhibition, % at 10 µM | Q9P0U3 | 360,000 tested, 0.21% active | recombinant SENP1 catalytic domain, CyPet-SUMO1-YPet FRET cleavage;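 active means inhibition at least 30% at 10 µM, raw YFP signal under a set limit, fluorescence ratio 0.5 to 1.5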;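 further: 0% = enzyme with DMSO and 100% = no enzyme wells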
#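 Material: hSENP1 catalytic domain, recombinant; medium: Tris pH 8 with BME, BSA, NP40 and catalase; compound: single concentration of 10 µM compound, 0.5% DMSO final; technique: FRET read of cyan and yellow fluorescence; timing: 50 min enzyme reaction, room temperature, light-protected; reagent: SFCypet-SUMO1-SFYpet substrate at 25 nM; control set: no-enzyme low, enzyme-DMSO high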
# SENP6 block: blocks the human protease SENP6. Q9GZR1. Recombinant SENP6 catalytic domain, aminoluciferin luminescence. inhibition, % at 10 µM. 330,000 tested, 1.8% active. AID 2599;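 active means inhibition above about 50% at the single tested dose, limit read from the data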;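 further: plate controls were DMSO wells with enzyme for no effect and DMSO wells lacking enzyme for full effect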
# Target sequence (Q9GZR1 628-1112 limits assumed): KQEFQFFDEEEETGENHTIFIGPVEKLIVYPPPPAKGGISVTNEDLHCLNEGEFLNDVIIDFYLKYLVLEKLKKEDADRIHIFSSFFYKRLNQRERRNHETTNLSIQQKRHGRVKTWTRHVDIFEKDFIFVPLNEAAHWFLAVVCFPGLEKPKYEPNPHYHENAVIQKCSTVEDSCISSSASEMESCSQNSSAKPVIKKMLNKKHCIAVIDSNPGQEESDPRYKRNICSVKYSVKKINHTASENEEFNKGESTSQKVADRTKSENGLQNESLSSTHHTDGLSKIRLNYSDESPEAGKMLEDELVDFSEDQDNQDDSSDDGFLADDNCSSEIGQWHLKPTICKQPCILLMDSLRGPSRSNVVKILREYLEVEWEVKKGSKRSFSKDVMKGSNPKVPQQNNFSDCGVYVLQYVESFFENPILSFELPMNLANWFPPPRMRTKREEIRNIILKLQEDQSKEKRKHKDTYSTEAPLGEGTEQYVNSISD
# HSP90 confirm: HSP90 inhibition, confirmation assay; 2,300 tested, 64% active; rabbit reticulocyte lysate, luciferase refolding luminescence, 3 h; inhibition, % at 5.9 µM; shares compounds with HSP90 inh; in the data active means inhibition above about 18%;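 further: 0% = vehicle wells and 100% = reference inhibitor wells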
# FLuc counter: firefly luciferase inhibition, HSP90 counter-screen; shares compounds with HSP90 inh; purified native firefly luciferase, luminescence; inhibition, % at 5.9 µM; 2,300 tested, 48% active; AID 1847;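 active means inhibition above the mean inhibition of all tested sample wells plus 3 SD, cut at about 10% in these data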;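 further: 0% = DMSO with luciferase and 100% = wells lacking luciferase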
# SENP8 confirm: human SENP8 inhibition, confirmed. shares compounds with SENP7 inh. inhibition, % at 12.5 µM. Recombinant SENP8, Z-RLRGG-aminoluciferin luminescence, 60 min. AID 488912. 6,200 tested, 40% active;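 active means mean inhibition across replicates above about 50%, limit read from the data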
# SENP6 confirm: human SENP6 inhibition, confirmed. recombinant SENP6, Z-RLRGG-aminoluciferin luminescence. 6,200 tested, 58% active. shares compounds with SENP7 inh. inhibition, % at 12.5 µM. AID 488915
# SENP7 confirm: confirmation of human SENP7 protease inhibitors. recombinant SENP7, Z-RLRGG-aminoluciferin luminescence, 40 min. shares compounds with SENP7 inh. 6,200 tested, 69% active. inhibition, % at 12.5 µM
# Casp3 select: caspase-3 inhibition (SENP selectivity assay) | shares compounds with SENP7 inh | purified caspase-3, Z-DEVD-aminoluciferin luminescence, 60 min | inhibition, % at 12.5 µM | 6,200 tested, 60% active | AID 488918;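 active means mean inhibition above about 50%, limit read from the data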;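 further: plate controls were enzyme with DMSO for no effect and wells without caspase-3 for full effect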
# SENP luc ctr: luminescence interference (SENP counter-screen); shares compounds with SENP7 inh; Pre-incubated SENP8/Z-RLRGG-aminoluciferin, luciferase luminescence interference; inhibition, % at 12.5 µM; 6,200 tested, 39% active; AID 488919;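 active means mean inhibition above about 50% when retested at one dose, limit read from the data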;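 further: plate controls were DMSO wells with completed reaction for no effect and substrate without enzyme for full effect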
# * marks the source's active call; other numbers are inactive results; i = inactive; . = no result given. An excerpt weighted towards active compounds, which were near 2.9% of everything screened.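 How the source made its calls, unless noted: active means mean inhibition above about 50% in the one-dose retest (limit read from the data); inactive means the rest.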
SMILES,SENP8 block-1,SENP7 inh,SENP8 block-2,HSP90 inh,SENP1 inh,SENP6 block,HSP90 confirm,FLuc counter,SENP8 confirm,SENP6 confirm,SENP7 confirm,Casp3 select,SENP luc ctr
CCC(C)C(NS(=O)(=O)c1ccc(C)cc1)C(=O)N1CCOCCOCCOCC1 (centres undefined),3.1,-3.5,6.8,-0.3,2.2,0.5,.,.,.,.,.,.,.
O=C(Nc1ccc2c(c1)OCO2)c1ccc(Cl)cc1Cl,55.2*,72.4*,11.7,24.1*,0.6,52.0*,37.2*,22.1*,36.5,55.8*,86.0*,68.6*,64.5*
CC(C)(C)c1ccc(C(=O)Nc2cnccn2)cc1,28.9,55.0*,9.6,17.5*,-2.7,52.4*,50.3*,37.4*,38.3,47.4,60.3*,63.0*,30.0
O=c1cc(-c2ccc(O)c(O)c2)oc2cc(O)c(C3OC(CO)C(O)C(O)C3O)c(O)c12 (centres undefined),-5.6,-3.2,1.1,-3.5,12.5,-6.5,.,.,.,.,.,.,.
Cc1ccccc1-c1cnc2c(c1)C(=O)N([C@@H](C)CO)C[C@@H](C)[C@H](CN(C)Cc1ccccc1F)O2,.,.,8.2,.,0.2,.,.,.,.,.,.,.,.
CCc1ccc(OCc2ccc(C(=O)O)o2)cc1,90.4*,86.5*,3.8,95.6*,1.3,90.5*,93.9*,67.9*,94.9*,94.9*,99.9*,52.1*,93.8*
COc1ccc(-n2cc(C(=O)c3ccccc3O)cn2)cc1,94.0*,99.7*,-166.8,34.2*,2.5,95.2*,52.3*,39.9*,96.1*,98.5*,102.3*,96.0*,94.9*
CN1/C(=C/C=C(C#N)C#N)C(C)(C)c2ccccc21,-2.8,-3.6,8.7,-2.3,-35.3,3.3,.,.,.,.,.,.,.
O=C(CNC(=O)c1ccc(C(F)(F)F)cc1)NC1CC1,8.5,9.3,18.3,.,0.1,-6.0,.,.,.,.,.,.,.
CCC1(c2ccc(F)cc2)NC(=O)N(CC(=O)NC2CCCC(C)C2C)C1=O (centres undefined),3.6,8.7,-1.4,.,-1.1,-8.3,.,.,.,.,.,.,.
O=C(Nc1nc2ccccc2[nH]1)c1ccccc1,89.7*,92.6*,1.3,17.1*,11.9,95.5*,57.3*,39.3*,82.5*,91.3*,100.3*,96.1*,31.5
O=c1nc(N/N=C/C=C/c2ccccc2)cn[nH]1,20.5,52.6*,19.9,23.3*,1.9,48.4,77.7*,64.6*,9.6,7.2,23.9,32.0,7.6
Cc1ccc2nc(-c3ccc4c(c3)OCCO4)cn2c1,87.0*,94.3*,-426.3,92.8*,2.7,89.2*,94.5*,90.5*,93.3*,93.3*,101.0*,94.3*,92.9*
Cc1ccc2c(C)c(C(=O)N3CCCC(C(N)=O)C3)oc2c1C (centres undefined),-2.6,-9.4,1.7,1.2,-0.6,-7.1,.,.,.,.,.,.,.
Cn1c(=N)n(CC(=O)c2ccc(Cl)c(Cl)c2)c2ccccc21,36.2,52.4*,9.1,41.2*,3.0,50.8*,47.2*,50.1*,36.7,27.3,19.3,19.1,22.7
Cc1ccc2nc(-c3ccccn3)[nH]c2c1,83.4*,91.1*,-90.9,46.3*,-2.2,90.4*,60.8*,51.2*,91.8*,91.4*,100.0*,96.4*,90.9*
Cc1cc(/C=c2/sc3nc4ccccc4n3c2=O)c(C)n1-c1ccccn1,90.8*,6.3,-79.9,60.2*,-22.1,79.3*,89.8*,81.0*,31.7,54.2*,29.2,64.4*,1.9

# Assay outcomes (PubChem)
